Here are results for five compounds from ChEMBL document CHEMBL1140751, “Novel sst5-selective somatostatin dicarba-analogues: synthesis and conformation-affinity relationships” (J Med Chem, 2008).

For experiment [1], the target named is Somatostatin receptor type 1 (Homo sapiens, UniProt P30872). Put plainly: Displacement of [125I](Leu8,D-Trp22,Tyr25)-SRIF28 from human sst1 receptor. The method in brief: (§1)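 Membranes came from CHO-K1 and CCL39 cells stably expressing the human sst1–sst5 receptors. Receptor autoradiography was performed on 20 µm pellet sections mounted on slides. IC50 was derived from signal quantified by computer-assisted image processing.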
Sequence of Somatostatin receptor type 1 (P30872 whole entry): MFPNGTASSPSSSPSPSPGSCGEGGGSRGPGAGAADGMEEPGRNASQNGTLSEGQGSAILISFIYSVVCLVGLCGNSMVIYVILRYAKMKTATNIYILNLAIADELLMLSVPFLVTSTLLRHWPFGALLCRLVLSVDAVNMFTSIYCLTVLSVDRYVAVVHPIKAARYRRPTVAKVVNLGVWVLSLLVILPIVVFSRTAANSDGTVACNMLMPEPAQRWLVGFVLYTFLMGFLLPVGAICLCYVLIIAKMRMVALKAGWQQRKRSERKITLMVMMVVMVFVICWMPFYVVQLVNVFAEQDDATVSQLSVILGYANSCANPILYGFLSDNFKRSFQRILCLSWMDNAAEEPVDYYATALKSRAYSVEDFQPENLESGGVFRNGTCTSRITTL

For experiment [2], the target named is Somatostatin receptor type 2 (Homo sapiens, UniProt P30874). Put plainly: Displacement of [125I](Leu8,D-Trp22,Tyr25)-SRIF28 from human sst2 receptor. The method, boiled down:
as §1

Experiment [3] concerns the target Somatostatin receptor type 3 (Homo sapiens, UniProt P32745). Put plainly: Displacement of [125I](Leu8,D-Trp22,Tyr25)-SRIF28 from human sst3 receptor. The method, boiled down: as §1
On the technique in general: Loss of bound radioactivity is the signal in a displacement assay; it reports binding, not function.

For experiment [4], the target named is Somatostatin receptor type 4 (Homo sapiens, UniProt P31391). Briefly: Displacement of [125I](Leu8,D-Trp22,Tyr25)-SRIF28 from human sst4 receptor. The method, boiled down:
as §1

Experiment [5] addresses T1, Somatostatin receptor type 5 (Homo sapiens, UniProt P35346). Briefly: Displacement of [125I](Leu8,D-Trp22,Tyr25)-SRIF28 from human sst5 receptor. The method in brief: as §1
Experiment [6] has as its target T1, Somatostatin receptor type 5. Put plainly: Binding affinity to sst5 receptor.

Numbered stars: 1 amine (or outer) side, 2 acyl side, 3 side chain; on linkers, the order of the positions; unused ones are H or OH. Bridge positions count the residues as written; N and C are the ends. Square brackets hold non-standard residues; d marks the D form. Peptide text beside a SMILES is read from it. Phe(Nα-(CH2)3CO) = O=C([C@H](Cc1ccccc1)N(CCCC(=O)[*:3])[*:1])[*:2]; N(2-aminoethyl)Phe = O=C([C@H](Cc1ccccc1)N(CCN[*:3])[*:1])[*:2]

Sequence of Somatostatin receptor type 2 (P30874 whole entry): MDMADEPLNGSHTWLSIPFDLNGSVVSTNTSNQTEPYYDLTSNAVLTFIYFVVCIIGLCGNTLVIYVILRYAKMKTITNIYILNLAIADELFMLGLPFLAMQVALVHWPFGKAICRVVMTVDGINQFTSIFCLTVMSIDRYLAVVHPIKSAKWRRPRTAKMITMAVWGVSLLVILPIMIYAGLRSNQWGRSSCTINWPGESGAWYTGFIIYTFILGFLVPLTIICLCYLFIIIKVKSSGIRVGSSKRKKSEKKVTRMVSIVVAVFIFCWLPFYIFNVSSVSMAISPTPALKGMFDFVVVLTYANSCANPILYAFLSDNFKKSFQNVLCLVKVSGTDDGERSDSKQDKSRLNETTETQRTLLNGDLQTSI
Sequence of Somatostatin receptor type 3 (P32745 whole entry): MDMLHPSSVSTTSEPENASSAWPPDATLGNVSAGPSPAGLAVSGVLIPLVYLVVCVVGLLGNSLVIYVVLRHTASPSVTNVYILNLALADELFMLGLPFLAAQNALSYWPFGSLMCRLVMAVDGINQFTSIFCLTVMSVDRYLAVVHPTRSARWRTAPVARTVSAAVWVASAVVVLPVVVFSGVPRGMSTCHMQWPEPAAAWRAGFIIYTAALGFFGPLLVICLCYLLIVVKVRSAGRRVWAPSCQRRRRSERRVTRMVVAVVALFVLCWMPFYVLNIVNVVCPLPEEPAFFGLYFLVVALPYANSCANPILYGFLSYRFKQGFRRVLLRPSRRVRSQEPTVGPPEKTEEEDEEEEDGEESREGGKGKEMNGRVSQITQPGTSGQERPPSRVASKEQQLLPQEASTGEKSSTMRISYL
Sequence of Somatostatin receptor type 4 (P31391 whole entry): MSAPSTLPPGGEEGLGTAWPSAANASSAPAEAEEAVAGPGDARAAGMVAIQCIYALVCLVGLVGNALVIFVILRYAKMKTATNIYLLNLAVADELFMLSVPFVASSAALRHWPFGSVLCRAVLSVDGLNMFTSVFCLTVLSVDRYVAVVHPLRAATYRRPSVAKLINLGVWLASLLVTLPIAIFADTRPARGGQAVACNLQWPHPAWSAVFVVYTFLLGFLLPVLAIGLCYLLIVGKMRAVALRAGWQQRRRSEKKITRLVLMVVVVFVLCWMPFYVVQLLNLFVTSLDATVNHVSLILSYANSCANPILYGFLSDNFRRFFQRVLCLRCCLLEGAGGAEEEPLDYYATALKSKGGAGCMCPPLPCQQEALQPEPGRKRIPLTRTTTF
T1 sequence (P35346 whole entry): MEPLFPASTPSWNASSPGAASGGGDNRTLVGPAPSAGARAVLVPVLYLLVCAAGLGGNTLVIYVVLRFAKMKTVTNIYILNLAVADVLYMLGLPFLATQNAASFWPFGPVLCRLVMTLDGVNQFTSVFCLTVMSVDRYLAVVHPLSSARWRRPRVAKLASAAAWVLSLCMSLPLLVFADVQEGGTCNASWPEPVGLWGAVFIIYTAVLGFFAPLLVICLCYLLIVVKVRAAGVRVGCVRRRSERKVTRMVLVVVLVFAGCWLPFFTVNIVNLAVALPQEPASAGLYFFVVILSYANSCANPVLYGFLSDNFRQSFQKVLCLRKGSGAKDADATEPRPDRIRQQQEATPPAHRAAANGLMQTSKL

As a reminder, the IC50 is the concentration that gives 50% inhibition. Read a high IC50 as lower potency. In the case of `C[C@@H](O)[C@@H]1NC(=O)[C@H](CCCCN)NC(=O)[C@@H](Cc2c[nH]c3ccccc23)NC(=O)[C@H](Cc2ccccc2)NC(=O)[C@@H](NC(=O)[C@H](N)Cc2ccccc2)CCCC[C@@H](C(=O)N[C@H](CO)[C@@H](C)O)NC1=O`, the IC50 was over 1000 nM in experiment [1]; 49 nM in experiment [2]; over 1000 nM in experiment [3]; 214 nM in experiment [4]; 203 nM in experiment [5].

Take `C[C@@H](O)[C@@H](CO)NC(=O)[C@@H]1C/C=C\C[C@H](NC(=O)[C@H](N)Cc2ccccc2)C(=O)N[C@@H](Cc2ccccc2)C(=O)N[C@H](Cc2c[nH]c3ccccc23)C(=O)N[C@@H](CCCCN)C(=O)N[C@@H](Cc2ccccc2)C(=O)N1`: the half-inhibitory concentration (IC50) was 961 nM in experiment [1]; over 1000 nM in experiment [2]; over 1000 nM in experiment [3]; 141 nM in experiment [4]; 206 nM in experiment [5].

Consider `CC(C)[C@@H]1NC(=O)[C@H](CCCCN)NC(=O)[C@@H](Cc2c[nH]c3ccccc23)NC(=O)[C@H](Cc2ccc(O)cc2)NC(=O)[C@H](Cc2ccccc2)NCCNC(=O)CCCN([C@@H](Cc2ccccc2)C(=O)N[C@H](C(N)=O)[C@@H](C)O)C1=O` (H-[N(2-aminoethyl)Phe]Y[dW]KV[Phe(Nα-(CH2)3CO)]T-NH2; lactam 1-6), for which, in experiment [6], the IC50 is 67 nM.

On to `C[C@@H](O)[C@@H]1NC(=O)[C@H](CCCCN)NC(=O)[C@@H](Cc2c[nH]c3ccccc23)NC(=O)[C@H](Cc2ccccc2)NC(=O)[C@@H](NC(=O)[C@H](N)Cc2ccccc2)C/C=C\C[C@@H](C(=O)N[C@H](CO)[C@@H](C)O)NC1=O`, for which the half-maximal inhibitory concentration (IC50) in experiment [1] was over 1000 nM; in experiment [2] it was 44 nM; in experiment [3], over 1000 nM; in experiment [4], 412 nM; in experiment [5], 28 nM.

Regarding `C[C@H](N)COC(=O)[C@H](CCCCN)NC(=O)Cc1c(-c2ccc3ccccc3c2)[nH]c2c1ccc1ccccc12`, the IC50 in experiment [6] is 0.4 nM.
